Experiment [1] deals with HaCaT. The experiment can be described thus: Antiproliferative activity (AA) against HaCaT keratinocytes. In kind it is functional, cell-based. Conditions: Homo sapiens.
Experiment [2] has as its system HaCaT. The experiment in a line: Cytotoxicity of LDH release in HaCaT cells. On the set-up: unit: mU. The format is functional, Homo sapiens. The procedure, abridged:
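HaCaT cells treated with 2 μM test compound; plasma membrane damage measured as lactate dehydrogenase activity released into culture medium, in mU; N = 3; compared with vehicle control.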
Background: LDH leaks from cells whose membrane has failed.

In experiment [3] the target is T1, Arachidonate 5-lipoxygenase (Bos taurus, UniProt Q9BEG3).
T1 sequence (Q9BEG3 whole entry): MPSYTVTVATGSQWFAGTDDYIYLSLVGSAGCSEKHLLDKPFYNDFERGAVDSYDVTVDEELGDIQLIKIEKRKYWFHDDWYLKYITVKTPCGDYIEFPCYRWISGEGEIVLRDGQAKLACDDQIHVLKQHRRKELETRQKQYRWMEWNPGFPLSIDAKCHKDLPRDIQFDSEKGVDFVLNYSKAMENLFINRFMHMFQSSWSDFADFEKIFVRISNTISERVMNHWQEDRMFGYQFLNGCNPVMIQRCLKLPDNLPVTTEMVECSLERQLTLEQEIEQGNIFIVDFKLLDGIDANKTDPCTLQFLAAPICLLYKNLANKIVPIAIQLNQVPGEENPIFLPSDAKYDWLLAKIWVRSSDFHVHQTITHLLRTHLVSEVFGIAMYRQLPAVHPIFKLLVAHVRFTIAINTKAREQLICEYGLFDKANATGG
The experiment can be described thus: 5-LO inhibitory activity, measured by production of 5-hydroxyeicosatetraenoic acid (5-HETE) and leukotriene B4 (LTB4) in bovine polymorphonuclear leukocytes. In kind it is functional, cell-based.

Experiment [4] can be described thus: Antioxidant activity, measuring Deoxyribose degradation (DD) as a measure of hydroxyl radical formation. The procedure, abridged: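 Deoxyribose assay: 2-deoxy-D-ribose incubated with 75 μM test compound; hydroxyl-radical generation read as malondialdehyde release, expressed as μmol MDA/mmol deoxyribose; compared with control.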

pIC50: −log10 of the molar value.

A word on the pIC50: it is the IC50 on a negative log10 scale, so that one unit is a factor of ten.

With `COC(=O)CCCCCc1ccc2c(c1O)C(=O)c1c(O)cccc1C2`, the pIC50 in the experiment with HaCaT [1] was 5.80; in experiment [3], below 4.52. For the same molecule, the LDH with HaCaT [2] amounted to 142 MU.

As to `CCCCOc1ccc(CC(=O)NO)cc1` [BUFEXAMAC], the values for the pIC50 (in the experiment with HaCaT [1]; in experiment [3]) were below 5.30 and 4.46, respectively. This molecule also came in with an LDH in the experiment on HaCaT [2] of 135 MU.

In the case of `CC(C(=O)O)c1ccc2c(c1O)C(=O)c1c(O)cccc1C2` (stereo unspecified), the pIC50 in the experiment on HaCaT [1] is below 5.30; in experiment [3] it was 4.77.

Regarding `CC(C(=O)N(C)O)c1ccc2c(c1O)C(=O)c1c(O)cccc1C2` (stereo unspecified), the pIC50 in the experiment on HaCaT [1] was 5.82; in experiment [3], 5.22. In the experiment with HaCaT [2], this molecule had an LDH of 142 MU. In experiment [4], the DD is 1.57 µmol/mmol.

For `CC(C)C(C(=O)N(C)O)c1ccc2c(c1O)C(=O)c1c(O)cccc1C2` (stereo unspecified), the results for the pIC50 (in the experiment on HaCaT [1]; in experiment [3]) were 5.82 and 5.30, respectively. The molecule further returned an LDH in the experiment with HaCaT [2] of 135 MU. Besides, in experiment [4], the DD stood at 0.86 µmol/mmol.

Turning to `COC(=O)C(Cc1ccccc1)c1ccc2c(c1O)C(=O)c1c(O)cccc1C2` (stereo unspecified), the pIC50 in the experiment on HaCaT [1] is 5.74; in experiment [3] it was below 4.52. This molecule also came in with a DD in experiment [4] below 0.15 µmol/mmol.

In the experiment with HaCaT [2], `CN(O)C(=O)CCc1ccc2c(c1O)C(=O)c1c(O)cccc1C2` gave an LDH of 135 MU. The molecule further yielded a DD in experiment [4] of 0.92 µmol/mmol.

The molecule `CC(C(=O)NO)c1ccc2c(c1O)C(=O)c1c(O)cccc1C2` (stereo unspecified) had a pIC50 in the experiment on HaCaT [1] of 5.70. In experiment [4], this molecule yielded a DD of 1.3 µmol/mmol.

On to `COC(=O)CCc1ccc2c(c1O)C(=O)c1c(O)cccc1C2`, for which the results for the pIC50 (in the experiment with HaCaT [1]; in experiment [3]) were 6.10 and below 4.52, respectively.

In experiment [4], `O=C(O)c1ccc(Cc2ccc3c(c2O)C(=O)c2c(O)cccc2C3)cc1` showed a DD below 0.15 µmol/mmol.

For the molecule `COC(=O)CCCCc1ccc2c(c1O)C(=O)c1c(O)cccc1C2`, the results for the pIC50 (in the experiment on HaCaT [1]; in experiment [3]) were 5.74 and below 4.52, respectively. The molecule further came in with an LDH in the experiment on HaCaT [2] of 146 MU. In addition, in experiment [4], the DD stood at 0.62 µmol/mmol.

On to `CC(C)C(C(=O)O)c1ccc2c(c1O)C(=O)c1c(O)cccc1C2` (stereo unspecified), for which the pIC50 in the experiment on HaCaT [1] is below 5.30. Besides, the LDH with HaCaT [2] is recorded as 128 MU. The molecule also yielded a DD in experiment [4] of 3.58 µmol/mmol.

For the molecule `COC(=O)c1ccc(C(=O)c2ccc3c(c2O)C(=O)c2c(O)cccc2C3)cc1`, the pIC50 with HaCaT [1] is 5.74; in experiment [3], below 4.52.

On to `O=C(CCc1ccc2c(c1O)C(=O)c1c(O)cccc1C2)NO`, for which the pIC50 in the experiment with HaCaT [1] was 5.89; in experiment [3], 5.40. Further, the DD in experiment [4] was 1.67 µmol/mmol.

For `CN(O)C(=O)Cc1ccc2c(c1O)C(=O)c1c(O)cccc1C2`, the values for the pIC50 (in the experiment with HaCaT [1]; in experiment [3]) were 6.10 and 6.00, respectively. The molecule also gave an LDH in the experiment with HaCaT [2] of 150 MU. Besides, in experiment [4], the DD was found to be 1.67 µmol/mmol.

As to `O=C(O)CCCCCc1ccc2c(c1O)C(=O)c1c(O)cccc1C2`, the values for the negative-log IC50 (pIC50) (in the experiment on HaCaT [1]; in experiment [3]) were below 5.30 and 5.00, respectively. The same molecule had a DD in experiment [4] of 2.29 µmol/mmol.

`O=C(CCCCc1ccc2c(c1O)C(=O)c1c(O)cccc1C2)NO`: the pIC50 (in the experiment with HaCaT [1]; in experiment [3]) was 5.70 in each case. Besides, the LDH in the experiment on HaCaT [2] amounted to 135 MU. This molecule also returned a DD in experiment [4] of 1.38 µmol/mmol.

With `O=C(Cc1ccc2c(c1O)C(=O)c1c(O)cccc1C2)NO`, the pIC50 with HaCaT [1] is 5.74; in experiment [3], 5.22. In experiment [4], this molecule gave a DD of 1.89 µmol/mmol.

Take `O=C(O)c1ccc(C(=O)c2ccc3c(c2O)C(=O)c2c(O)cccc2C3)cc1`: the pIC50 is below 5.30 in the experiment on HaCaT [1] and 5.70 in experiment [3]. In addition, in experiment [4], the DD came out at 1.34 µmol/mmol.

Consider `COC(=O)CCCc1ccc2c(c1O)C(=O)c1c(O)cccc1C2`, for which the pIC50 in the experiment on HaCaT [1] is 5.96; in experiment [3], below 4.52. In experiment [4], the DD came out at 0.33 µmol/mmol.

On to `CN(O)C(=O)C(Cc1ccccc1)c1ccc2c(c1O)C(=O)c1c(O)cccc1C2` (stereo unspecified), for which the results for the pIC50 (in the experiment with HaCaT [1]; in experiment [3]) were 6.05 and 5.30, respectively. In experiment [4], the DD came out at 1.68 µmol/mmol.

As to `CN(O)C(=O)c1ccc(C(=O)c2ccc3c(c2O)C(=O)c2c(O)cccc2C3)cc1`, the pIC50 is 5.74 in the experiment on HaCaT [1] and 5.40 in experiment [3]. This molecule also displayed a DD in experiment [4] of 0.92 µmol/mmol.

Take `CN(O)C(=O)CCCCc1ccc2c(c1O)C(=O)c1c(O)cccc1C2`: the LDH in the experiment on HaCaT [2] came out at 124 MU. For the same molecule, the DD in experiment [4] came out at 1.36 µmol/mmol.

As to `COC(=O)C(c1ccc2c(c1O)C(=O)c1c(O)cccc1C2)C(C)C` (stereo unspecified), the values for the pIC50 (with HaCaT [1]; in experiment [3]) were 5.82 and below 4.52, respectively. In experiment [4], this molecule yielded a DD of 0.54 µmol/mmol.

The molecule `CN(O)C(=O)CCCc1ccc2c(c1O)C(=O)c1c(O)cccc1C2` returned an LDH with HaCaT [2] of 181 MU. The DD in experiment [4] was 1.5 µmol/mmol.

Turning to `O=C1c2c(O)cccc2Cc2ccc(C(Cc3ccccc3)C(=O)NO)c(O)c21` (stereo unspecified), the pIC50 in the experiment on HaCaT [1] was 5.82; in experiment [3], 5.40. Also, the DD in experiment [4] worked out at 1.04 µmol/mmol.

Take `O=C(O)CCCCc1ccc2c(c1O)C(=O)c1c(O)cccc1C2`: the pIC50 is below 5.30 in the experiment with HaCaT [1] and 4.89 in experiment [3]. In experiment [4], this molecule had a DD of 2.62 µmol/mmol.

With `COC(=O)Cc1ccc2c(c1O)C(=O)c1c(O)cccc1C2`, the negative-log IC50 (pIC50) with HaCaT [1] was 6.30; in experiment [3], below 4.52.

With `O=C(CCCc1ccc2c(c1O)C(=O)c1c(O)cccc1C2)NO`, the figures for the pIC50 (in the experiment on HaCaT [1]; in experiment [3]) were 5.82 and 5.52, respectively. The DD in experiment [4] was determined as 1.46 µmol/mmol.

As to `CN(O)C(=O)CCCCCc1ccc2c(c1O)C(=O)c1c(O)cccc1C2`, the pIC50 with HaCaT [1] is 6.15; in experiment [3] it was 6.40.

As to `O=C1c2c(O)cccc2Cc2ccc(C(CCc3ccccc3)C(=O)O)c(O)c21` (stereo unspecified), the pIC50 is below 5.30 with HaCaT [1] and 5.70 in experiment [3]. The molecule also had an LDH in the experiment on HaCaT [2] of 142 MU. Besides, the DD in experiment [4] is 2.47 µmol/mmol.

For the molecule `O=C(O)CCCc1ccc2c(c1O)C(=O)c1c(O)cccc1C2`, the pIC50 with HaCaT [1] is below 5.30; in experiment [3] it was 4.74. This molecule showed a DD in experiment [4] of 2.61 µmol/mmol.

For `O=C(O)Cc1ccc2c(c1O)C(=O)c1c(O)cccc1C2`, the pIC50 with HaCaT [1] is below 5.30; in experiment [3] it was 4.66. In experiment [4], this molecule returned a DD of 3.74 µmol/mmol.

`O=C1c2c(O)cccc2Cc2cccc(O)c21` [ANTHRALIN] showed a negative-log IC50 (pIC50) in the experiment on HaCaT [1] of 6.22. Also, the LDH with HaCaT [2] is 294 MU. The molecule further yielded a DD in experiment [4] of 2.89 µmol/mmol.

For `O=C(NO)c1ccc(Cc2ccc3c(c2O)C(=O)c2c(O)cccc2C3)cc1`, the figures for the negative-log IC50 (pIC50) (in the experiment on HaCaT [1]; in experiment [3]) were 5.96 and 5.30, respectively.

As to `COC(=O)C(CCc1ccccc1)c1ccc2c(c1O)C(=O)c1c(O)cccc1C2` (stereo unspecified), the pIC50 in the experiment on HaCaT [1] was 5.89; in experiment [3] it was below 4.52. Besides, the LDH with HaCaT [2] is reported as 142 MU. Also, the DD in experiment [4] turned out to be 0.28 µmol/mmol.

In turn, `O=C1c2c(O)cccc2Cc2ccc(C(Cc3ccccc3)C(=O)O)c(O)c21` (stereo unspecified) gave a pIC50 with HaCaT [1] below 5.30. This molecule returned a DD in experiment [4] of 3.25 µmol/mmol.

Regarding `O=C(O)CCc1ccc2c(c1O)C(=O)c1c(O)cccc1C2`, the negative logarithm of the IC50 (pIC50) is below 5.30 with HaCaT [1] and 4.72 in experiment [3]. Further, the DD in experiment [4] worked out at 2.67 µmol/mmol.

Consider `CC(C)C(C(=O)NO)c1ccc2c(c1O)C(=O)c1c(O)cccc1C2` (stereo unspecified), for which the pIC50 was 5.82 in the experiment with HaCaT [1] and 5.22 in experiment [3]. The molecule further gave an LDH in the experiment with HaCaT [2] of 192 MU. The molecule further showed a DD in experiment [4] of 1.66 µmol/mmol.

`COC(=O)C(C)c1ccc2c(c1O)C(=O)c1c(O)cccc1C2` (stereo unspecified): the pIC50 with HaCaT [1] was 6.10; in experiment [3] it was below 4.52.

`COC(=O)c1ccc(Cc2ccc3c(c2O)C(=O)c2c(O)cccc2C3)cc1` had a pIC50 in experiment [3] below 4.52. The DD in experiment [4] is below 0.15 µmol/mmol.

The record behind these values is ChEMBL document CHEMBL1130128, “Antipsoriatic anthrones with modulated redox properties. 4. Synthesis and biological activity of novel 9,10-dihydro-1,8-dihydroxy-9-oxo-2-anthracenecarboxylic and -hydroxamic acids” (J Med Chem, 1997).
